The source of these data is ChEMBL document CHEMBL4765368, “Structure guided design and synthesis of furyl thiazolidinedione derivatives as inhibitors of GLUT 1 and GLUT 4, and evaluation of their anti-leukemic potential” (Eur J Med Chem, 2020).

Active and inactive are the calls of the source. The rule behind the calls is not given here. Where only a bound is given, the exact number is not on record here.

The test system of one assay is K562. Briefly: Cytotoxicity against human K562 cells assessed as reduction in cell viability measured after 48 hrs by Hoechst 33342/propidium iodide staining based imaging analysis. The format is functional. The method, boiled down:
(§1)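 Cells were seeded at 10,000 per well (HS-27 at 3,000) in 10% FBS RPMI (leukemic lines) or DMEM (MDA-MB-231, HS-27). Compound in DMSO (1% v/v final) at 0.5–100 µM for 48 h. Hoechst 33342 and PI were added 2 h before automated imaging; dead cells were co-stained. Quadruplicates. CC50 was taken by linear interpolation between the two concentrations nearest 50% death.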

In assay [1] the target is T1, Solute carrier family 2, facilitated glucose transporter member 4 (Homo sapiens) (UniProt P14672).
T1 sequence (whole entry): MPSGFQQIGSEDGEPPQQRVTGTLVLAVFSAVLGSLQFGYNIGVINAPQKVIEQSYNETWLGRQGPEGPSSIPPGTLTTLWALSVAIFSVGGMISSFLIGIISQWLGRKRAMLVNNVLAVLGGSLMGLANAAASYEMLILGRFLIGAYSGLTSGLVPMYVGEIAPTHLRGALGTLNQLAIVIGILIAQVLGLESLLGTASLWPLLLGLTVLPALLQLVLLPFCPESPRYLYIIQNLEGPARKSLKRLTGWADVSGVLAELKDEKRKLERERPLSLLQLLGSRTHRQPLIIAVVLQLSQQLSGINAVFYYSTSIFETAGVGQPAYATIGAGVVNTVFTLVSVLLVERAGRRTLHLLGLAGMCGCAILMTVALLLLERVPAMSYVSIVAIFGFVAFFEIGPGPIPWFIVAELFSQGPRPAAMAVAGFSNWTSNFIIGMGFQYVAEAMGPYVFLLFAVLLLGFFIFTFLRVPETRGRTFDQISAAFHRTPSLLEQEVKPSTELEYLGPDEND
Briefly: Inhibition of transport activity of human GLUT4 expressed in hexose transporter deficient […] erg4 yeast cells assessed as reduction in transporter-mediated [14C]-hexose uptake into cells at 100 uM measured after 10 mins by scintillation counting method relative to control. Format: cell-based. The method, boiled down:
(§2)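 The hxt0 yeast strain expressing one human GLUT was grown at 30 °C and resuspended in PBS pH 7.4 at OD600 ~10. Uptake was started with 14C-glucose at 5 mM final (GLUT1, GLUT4) or 14C-fructose at 10 mM final (GLUT5). It was quenched after 10 min with ice-cold 0.1 M KPi/0.1 M LiCl pH 5.5, filtered and counted by scintillation. Compound at 100 μM with 1% DMSO; DMSO control and phloretin 200 μM (GLUT1/4) or MSNBA 100 μM (GLUT5) as references. Triplicates.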

Assay [2] deals with T2, Solute carrier family 2, facilitated glucose transporter member 1 (Homo sapiens, UniProt P11166).
T2 sequence (P11166 whole entry): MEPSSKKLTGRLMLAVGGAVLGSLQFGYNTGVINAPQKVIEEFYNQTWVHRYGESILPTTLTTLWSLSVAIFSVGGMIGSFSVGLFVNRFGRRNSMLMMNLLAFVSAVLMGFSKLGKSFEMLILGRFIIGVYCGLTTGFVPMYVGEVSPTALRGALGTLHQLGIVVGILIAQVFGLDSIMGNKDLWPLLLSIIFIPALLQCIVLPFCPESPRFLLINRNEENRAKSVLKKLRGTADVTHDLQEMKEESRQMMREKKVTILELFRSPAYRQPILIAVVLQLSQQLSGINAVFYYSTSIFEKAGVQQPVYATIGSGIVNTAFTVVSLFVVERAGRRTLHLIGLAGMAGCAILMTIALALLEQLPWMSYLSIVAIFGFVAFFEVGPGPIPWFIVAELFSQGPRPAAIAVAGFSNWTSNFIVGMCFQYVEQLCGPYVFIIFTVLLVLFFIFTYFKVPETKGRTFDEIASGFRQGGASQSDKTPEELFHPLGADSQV
Briefly: Inhibition of transport activity of human GLUT1 expressed in hexose transporter deficient VW4000fgy1 yeast cells assessed as reduction in transporter-mediated [14C]-hexose uptake into cells measured after 10 mins by scintillation counting method. Format: cell-based. In outline:
(§3)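 GLUT1 (VW4000fgy1) or GLUT4 (VW4000fgy1erg4) hxt0 yeast were grown on maltose and then glucose and resuspended in PBS pH 7.4 at OD600 ~10. Compound was used at 0.1–100 μM, final 1% DMSO. Uptake of 5 mM 14C-glucose over 10 min was stopped with ice-cold quench buffer, filtered and counted by scintillation. IC50 was taken from dose-response curves of three independent measurements.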

The target in assay [3] is Histone deacetylase 4 (Homo sapiens) (UniProt P56524). Briefly: Inhibition of recombinant human N-terminal GST-tagged HDAC4 (627 to end residues) expressed in baculovirus infected Sf9 insect cells assessed as residual activity at 50 uM using Boc-Lys(trifluoroacetyl)-AMC as substrate preincubated for 60 mins followed by substrate addition and measured after 60 mins by fluorescence assay relative to control. The conditions noted are these: time 120.0 min.
Chain of Histone deacetylase 4 (Homo sapiens) (P56524 whole entry): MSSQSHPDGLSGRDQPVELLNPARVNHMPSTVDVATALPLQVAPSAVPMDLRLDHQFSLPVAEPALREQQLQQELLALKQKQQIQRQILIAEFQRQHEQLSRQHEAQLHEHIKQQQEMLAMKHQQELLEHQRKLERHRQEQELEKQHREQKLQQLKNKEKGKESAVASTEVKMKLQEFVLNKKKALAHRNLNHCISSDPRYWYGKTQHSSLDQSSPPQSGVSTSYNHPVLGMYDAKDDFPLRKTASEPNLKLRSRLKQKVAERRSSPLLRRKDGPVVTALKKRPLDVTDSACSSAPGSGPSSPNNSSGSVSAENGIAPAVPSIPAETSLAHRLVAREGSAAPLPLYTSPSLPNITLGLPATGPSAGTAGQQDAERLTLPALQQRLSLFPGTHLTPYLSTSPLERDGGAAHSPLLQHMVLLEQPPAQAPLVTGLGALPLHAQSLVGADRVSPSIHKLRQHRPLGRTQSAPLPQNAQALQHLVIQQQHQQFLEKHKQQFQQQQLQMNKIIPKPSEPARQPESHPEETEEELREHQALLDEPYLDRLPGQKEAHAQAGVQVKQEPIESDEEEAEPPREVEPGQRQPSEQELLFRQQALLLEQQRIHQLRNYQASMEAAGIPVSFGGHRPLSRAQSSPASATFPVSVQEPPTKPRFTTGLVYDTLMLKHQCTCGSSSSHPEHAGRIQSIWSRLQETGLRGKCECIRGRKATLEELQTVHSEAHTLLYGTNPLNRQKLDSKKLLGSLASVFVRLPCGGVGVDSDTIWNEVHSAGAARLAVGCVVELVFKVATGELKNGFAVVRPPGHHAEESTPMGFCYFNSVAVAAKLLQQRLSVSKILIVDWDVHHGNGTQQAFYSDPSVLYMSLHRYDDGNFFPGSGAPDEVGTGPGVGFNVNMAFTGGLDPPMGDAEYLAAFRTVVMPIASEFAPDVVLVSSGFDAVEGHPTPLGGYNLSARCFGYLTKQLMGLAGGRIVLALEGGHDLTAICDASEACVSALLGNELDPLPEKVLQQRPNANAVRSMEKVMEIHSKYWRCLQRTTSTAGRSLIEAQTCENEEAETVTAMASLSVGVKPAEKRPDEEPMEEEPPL

For another assay, the system named is KCL-22. Briefly: Cytotoxicity against human KCL-22 cells assessed as reduction in cell viability measured after 48 hrs by Hoechst 33342/propidium iodide staining based imaging analysis. Format: functional. In outline: as §1
Assay [4] deals with T3, Solute carrier family 2, facilitated glucose transporter member 5 (Homo sapiens) (UniProt P22732).
T3 sequence (whole entry): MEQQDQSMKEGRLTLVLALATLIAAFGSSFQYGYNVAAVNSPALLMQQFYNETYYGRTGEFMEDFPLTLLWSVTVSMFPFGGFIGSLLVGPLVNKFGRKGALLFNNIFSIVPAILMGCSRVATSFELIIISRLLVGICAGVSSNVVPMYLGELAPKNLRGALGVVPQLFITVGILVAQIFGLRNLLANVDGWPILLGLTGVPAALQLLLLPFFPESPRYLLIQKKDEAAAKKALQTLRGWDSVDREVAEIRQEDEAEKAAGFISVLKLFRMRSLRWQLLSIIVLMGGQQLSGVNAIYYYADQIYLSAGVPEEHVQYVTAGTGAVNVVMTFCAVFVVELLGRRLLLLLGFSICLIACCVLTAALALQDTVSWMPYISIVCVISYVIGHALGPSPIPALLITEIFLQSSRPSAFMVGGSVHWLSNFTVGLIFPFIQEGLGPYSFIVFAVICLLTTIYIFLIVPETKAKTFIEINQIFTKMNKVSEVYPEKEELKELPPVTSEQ
Briefly: Inhibition of transport activity of human GLUT5 expressed in hexose transporter deficient VW4000 yeast cells assessed as reduction in transporter-mediated [14C]-fructose uptake into cells at 100 uM measured after 10 mins by scintillation counting method. Format: cell-based. In outline: as §2

Assay [5] addresses T4, Solute carrier family 2, facilitated glucose transporter member 4 (Homo sapiens, UniProt P14672).
T4 sequence (P14672 whole entry): T1 sequence (whole entry)
Description: Inhibition of transport activity of human GLUT4 expressed in hexose transporter deficient W4000fgy1 erg4 yeast cells assessed as reduction in transporter-mediated [14C]-hexose uptake into cells measured after 10 mins by scintillation counting method. The format is cell-based. The method, boiled down: as §3

Assay [6] can be described thus: Selectivity index, ratio of CC50 for human HS27 cells to CC50 for human CCRF-CEM cells. The method, boiled down:
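Ratio of HS-27 CC50 to CCRF-CEM CC50. Both came from Hoechst/PI differential nuclear staining imaging after 48 h exposure to 0.5–100 µM, in quadruplicate, with 10,000 CEM or 3,000 HS-27 cells/well. Each CC50 was estimated by linear interpolation between the two concentrations nearest 50% cell death.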

As usually defined, the CC50 is the concentration that lowers cell viability or growth by half. In general, inhibition refers to the relative decrease from the control value, in per cent. The term IC50 denotes the concentration at which inhibition is half-maximal. Regarding `O=C(CN1C(=O)S/C(=C/c2ccco2)C1=O)Nc1nc2ccccc2s1`, the CC50 worked out at 91.9 µM in the assay on K562 and 15.3 µM in the assay with KCL-22. In addition, the inhibition in assay [1] is greater than 50%. The IC50 in assay [2] was found to be 11.4 µM; in assay [5], 6.8 µM. The Activity in assay [3] is greater than 50%. Also, in assay [4], the inhibition result was “inactive”. In addition, the Selectivity Index in assay [6] is greater than 25.8.

Consider `O=C(CN1C(=O)S/C(=C/c2ccco2)C1=O)Nc1ccc(Cl)c(Cl)c1`, for which the figures for the CC50 in the assay with K562 and in the assay with KCL-22 were 43.3 µM and 72.2 µM, respectively. Besides, the inhibition in assay [1] was greater than 50%. Also, the IC50 in assay [2] amounted to 14.7 µM; in assay [5], 152 µM. The Activity in assay [3] is greater than 50%. For the same molecule, the inhibition result in assay [4] was “inactive”. In assay [6], the Selectivity Index was greater than 12.8.
